This is an account of results in ChEMBL document CHEMBL4020727, “Synthesis and biological evaluation of largazole zinc-binding group analogs” (Bioorg Med Chem, 2017).

As usually defined, the IC50 is the concentration needed to halve the response being measured. For orientation: inhibition means the share of the control response that was lost under treatment.

One assay deals with Histone deacetylase 2 (Homo sapiens, UniProt Q92769). Description: Inhibition of full length C-terminal FLAG-tagged human HDAC2 expressed in baculovirus infected Sf9 insect cells using BPS HDAC substrate 3 after 30 mins by fluorescence assay. The method, boiled down:
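Run by a contract lab. Compound incubated with HDAC enzyme, HDAC substrate, BSA and HDAC buffer, in duplicate, at 37 °C for 30 min. Quenched with HDAC developer, then 15 min at room temperature. Percent activity = (F−Fb)/(Ft−Fb), using blank and solvent-control wells. IC50 from curve fitting.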

The next assay concerns MDA-MB-231. Put plainly: Cytotoxicity against human MDA-MB-231 cells assessed as reduction in cell viability after 48 hrs by MTT assay. The settings on record: MDA-MB-231, 48 h. The assay is classed as functional, cell-based. An outline of the steps: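 Cells grown in DMEM with 10% FBS, 37 °C, 5% CO2; 1 × 10^4 cells per well plated and left 24 h, then exposed to a range of compound concentrations or vehicle (1% EtOH) for 48 h. Viability read by MTT.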
(In general: Tetrazolium assays rely on reduction of a dye to a coloured formazan, in cell work by metabolically active cells.)

Assay [1] is filed under the species Homo sapiens. Description: Inhibition of class 1 HDAC in human MDA-MB-231 cells assessed as hyperacetylation of histone H3 (Lys9/14) measured at 8 hrs post treatment by immunoblot analysis. Format: cell-based. An outline of the steps:
(§1)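 Cells in DMEM/10% FBS; 4 × 10^5 cells seeded in 60-mm dishes overnight, then treated for 8 h with 0–10 μM (final) compound or vehicle (1% EtOH). Whole-cell lysates loaded at equal protein (BCA), run on SDS-PAGE, blotted to PVDF and probed with anti-acetyl histone H3 (Lys9/14); β-actin also probed. Chemiluminescent detection.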

Assay [2] has as its target T1, Polyamine deacetylase HDAC10 (Homo sapiens, UniProt Q969S8).
T1 sequence (Q969S8 whole entry): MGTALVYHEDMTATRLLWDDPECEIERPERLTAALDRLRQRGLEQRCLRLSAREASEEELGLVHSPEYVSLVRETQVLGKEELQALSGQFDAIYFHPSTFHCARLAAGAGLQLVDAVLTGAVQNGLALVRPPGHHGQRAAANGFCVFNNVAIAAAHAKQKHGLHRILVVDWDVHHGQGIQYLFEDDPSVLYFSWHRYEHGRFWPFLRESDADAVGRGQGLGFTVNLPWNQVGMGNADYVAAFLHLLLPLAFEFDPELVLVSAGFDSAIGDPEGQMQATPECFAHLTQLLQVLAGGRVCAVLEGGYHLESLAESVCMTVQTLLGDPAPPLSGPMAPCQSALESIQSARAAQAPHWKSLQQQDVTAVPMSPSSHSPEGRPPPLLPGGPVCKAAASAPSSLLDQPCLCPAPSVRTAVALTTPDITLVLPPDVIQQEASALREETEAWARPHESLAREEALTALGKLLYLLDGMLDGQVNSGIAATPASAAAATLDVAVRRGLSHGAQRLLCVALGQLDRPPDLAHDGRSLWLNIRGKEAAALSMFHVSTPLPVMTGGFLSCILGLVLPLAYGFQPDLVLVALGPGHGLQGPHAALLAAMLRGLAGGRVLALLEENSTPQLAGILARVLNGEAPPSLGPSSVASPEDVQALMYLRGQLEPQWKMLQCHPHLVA
Description: Inhibition of N-terminal GST-tagged/C-terminal His-tagged human HDAC10 (1 to 481 residues) expressed in baculovirus infected Sf9 insect cells using BPS HDAC substrate 3 after 30 mins by fluorescence assay. An outline of the steps:
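Run by a contract lab. Compound incubated with HDAC enzyme, HDAC substrate, BSA and HDAC buffer, in duplicate, at 37 °C for 30 min. Quenched with HDAC developer, then 15 min at room temperature. Fluorescence read at ex 360/em 460 nm. Percent activity = (F−Fb)/(Ft−Fb), using blank and solvent-control wells. IC50 from curve fitting.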

Assay [3] is filed under the species Homo sapiens. Put plainly: Inhibition of class 1 HDAC in human HCT116 cells assessed as hyperacetylation of histone H3 (Lys9/14) measured at 8 hrs post treatment by immunoblot analysis. Format: cell-based. The method, boiled down: as §1
The target in assay [4] is Histone deacetylase 3/Nuclear receptor corepressor 2 (HDAC3/NCoR2) (Homo sapiens, UniProt O15379). Put plainly: Inhibition of full length human C-terminal His-tagged HDAC3/N-terminal GST-tagged NCOR2 (395 to 489 residues) expressed in baculovirus infected Sf9 insect cells using BPS HDAC substrate 3 after 30 mins by fluorescence assay. An outline of the steps: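 Run by a contract lab. Compound incubated with HDAC enzyme, substrate, bovine serum albumin and HDAC buffer in duplicate for 30 min at 37 °C. Activity taken as (F−Fb)/(Ft−Fb) against blank and solvent control wells; IC50 from curve fitting.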
Chain of Histone deacetylase 3/Nuclear receptor corepressor 2 (HDAC3/NCoR2) (O15379 whole entry, the tested form may be a part): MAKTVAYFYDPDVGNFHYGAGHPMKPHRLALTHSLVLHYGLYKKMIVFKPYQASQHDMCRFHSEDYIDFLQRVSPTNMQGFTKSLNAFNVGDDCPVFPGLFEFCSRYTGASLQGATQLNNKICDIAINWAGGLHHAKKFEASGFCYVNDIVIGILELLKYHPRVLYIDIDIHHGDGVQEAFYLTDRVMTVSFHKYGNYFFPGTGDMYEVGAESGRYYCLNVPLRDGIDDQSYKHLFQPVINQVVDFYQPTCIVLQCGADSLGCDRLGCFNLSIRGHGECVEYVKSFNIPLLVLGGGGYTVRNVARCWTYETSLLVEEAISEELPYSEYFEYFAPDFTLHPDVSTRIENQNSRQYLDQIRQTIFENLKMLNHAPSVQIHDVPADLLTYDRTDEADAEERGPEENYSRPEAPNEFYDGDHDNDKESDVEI
Chain of Histone deacetylase 3/Nuclear receptor corepressor 2 (HDAC3/NCoR2) (Q9Y618 whole entry, further chain, the tested form may be a part): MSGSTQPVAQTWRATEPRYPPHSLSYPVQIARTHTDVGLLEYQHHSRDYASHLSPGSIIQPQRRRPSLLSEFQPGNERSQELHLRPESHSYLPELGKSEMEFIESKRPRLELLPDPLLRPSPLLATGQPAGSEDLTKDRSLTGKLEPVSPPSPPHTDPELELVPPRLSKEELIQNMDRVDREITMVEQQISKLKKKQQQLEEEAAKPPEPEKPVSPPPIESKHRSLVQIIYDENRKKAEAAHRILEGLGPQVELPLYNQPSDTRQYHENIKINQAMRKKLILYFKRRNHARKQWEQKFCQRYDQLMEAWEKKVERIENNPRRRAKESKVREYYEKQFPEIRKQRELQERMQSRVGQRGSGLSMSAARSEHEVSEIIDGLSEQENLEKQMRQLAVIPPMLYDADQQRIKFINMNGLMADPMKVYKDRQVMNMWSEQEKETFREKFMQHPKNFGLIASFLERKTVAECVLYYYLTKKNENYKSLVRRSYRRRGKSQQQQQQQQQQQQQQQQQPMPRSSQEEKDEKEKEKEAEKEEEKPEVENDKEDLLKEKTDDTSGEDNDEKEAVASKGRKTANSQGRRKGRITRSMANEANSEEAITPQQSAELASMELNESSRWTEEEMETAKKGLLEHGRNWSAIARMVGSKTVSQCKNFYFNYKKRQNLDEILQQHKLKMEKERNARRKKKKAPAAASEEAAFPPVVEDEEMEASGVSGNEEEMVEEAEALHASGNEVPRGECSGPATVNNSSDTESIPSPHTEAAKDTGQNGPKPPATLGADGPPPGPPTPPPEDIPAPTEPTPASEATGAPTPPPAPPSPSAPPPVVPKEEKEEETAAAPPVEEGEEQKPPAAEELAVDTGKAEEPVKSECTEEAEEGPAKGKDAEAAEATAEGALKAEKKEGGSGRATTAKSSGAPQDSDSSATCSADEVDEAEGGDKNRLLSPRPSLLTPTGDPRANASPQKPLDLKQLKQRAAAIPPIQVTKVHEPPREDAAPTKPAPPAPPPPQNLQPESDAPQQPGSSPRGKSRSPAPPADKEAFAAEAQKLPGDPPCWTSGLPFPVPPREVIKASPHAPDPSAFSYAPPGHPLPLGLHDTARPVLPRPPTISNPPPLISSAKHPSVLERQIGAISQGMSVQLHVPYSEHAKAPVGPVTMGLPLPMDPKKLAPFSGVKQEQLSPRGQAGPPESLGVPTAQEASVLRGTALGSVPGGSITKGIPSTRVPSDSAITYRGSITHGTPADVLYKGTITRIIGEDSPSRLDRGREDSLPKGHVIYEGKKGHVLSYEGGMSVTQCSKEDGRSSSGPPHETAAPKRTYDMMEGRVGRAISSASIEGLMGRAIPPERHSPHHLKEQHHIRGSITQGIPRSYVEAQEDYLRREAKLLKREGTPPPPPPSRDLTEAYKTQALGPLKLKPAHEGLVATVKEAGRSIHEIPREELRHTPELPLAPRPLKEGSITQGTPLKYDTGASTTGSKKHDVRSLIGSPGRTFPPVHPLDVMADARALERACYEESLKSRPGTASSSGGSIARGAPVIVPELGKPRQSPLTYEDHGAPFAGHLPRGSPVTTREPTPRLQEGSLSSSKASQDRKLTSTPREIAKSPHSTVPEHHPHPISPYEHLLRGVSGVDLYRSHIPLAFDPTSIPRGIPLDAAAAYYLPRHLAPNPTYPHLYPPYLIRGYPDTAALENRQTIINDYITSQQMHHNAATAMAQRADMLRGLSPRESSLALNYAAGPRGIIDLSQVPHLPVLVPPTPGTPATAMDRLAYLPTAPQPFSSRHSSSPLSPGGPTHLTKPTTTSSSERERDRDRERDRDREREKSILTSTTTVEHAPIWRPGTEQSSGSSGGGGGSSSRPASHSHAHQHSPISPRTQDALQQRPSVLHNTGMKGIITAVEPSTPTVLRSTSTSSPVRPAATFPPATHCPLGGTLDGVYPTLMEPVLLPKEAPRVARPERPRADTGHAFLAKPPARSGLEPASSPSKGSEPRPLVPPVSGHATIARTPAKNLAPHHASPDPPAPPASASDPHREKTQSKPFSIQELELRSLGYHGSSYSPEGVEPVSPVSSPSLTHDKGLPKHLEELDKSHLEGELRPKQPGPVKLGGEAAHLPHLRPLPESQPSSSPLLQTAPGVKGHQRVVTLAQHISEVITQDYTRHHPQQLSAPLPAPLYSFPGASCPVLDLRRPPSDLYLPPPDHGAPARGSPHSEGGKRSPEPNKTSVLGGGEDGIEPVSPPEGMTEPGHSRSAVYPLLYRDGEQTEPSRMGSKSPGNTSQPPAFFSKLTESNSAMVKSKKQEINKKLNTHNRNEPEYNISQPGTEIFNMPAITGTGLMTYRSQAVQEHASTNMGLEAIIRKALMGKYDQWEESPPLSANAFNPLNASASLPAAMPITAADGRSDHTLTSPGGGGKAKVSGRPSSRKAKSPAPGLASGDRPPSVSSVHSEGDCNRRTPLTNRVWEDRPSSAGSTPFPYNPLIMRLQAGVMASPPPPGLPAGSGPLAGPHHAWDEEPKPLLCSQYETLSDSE

The target in assay [5] is Histone deacetylase 5 (Homo sapiens) (UniProt Q9UQL6). Put plainly: Inhibition of full length N-terminal GST-tagged human HDAC5 expressed in baculovirus infected Sf9 insect cells using BPS HDAC class 2a substrate at 10 uM after 30 mins by fluorescence assay relative to control. The method, boiled down: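 Run by a contract lab. Compound incubated with HDAC enzyme, substrate, bovine serum albumin and HDAC buffer in duplicate for 30 min at 37 °C. Quenched with HDAC developer, 15 min at room temperature, fluorescence read at ex 360/em 460 nm. Activity taken as (F−Fb)/(Ft−Fb) against blank and solvent control wells; IC50 from curve fitting.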
Chain of Histone deacetylase 5 (Homo sapiens) (Q9UQL6 whole entry): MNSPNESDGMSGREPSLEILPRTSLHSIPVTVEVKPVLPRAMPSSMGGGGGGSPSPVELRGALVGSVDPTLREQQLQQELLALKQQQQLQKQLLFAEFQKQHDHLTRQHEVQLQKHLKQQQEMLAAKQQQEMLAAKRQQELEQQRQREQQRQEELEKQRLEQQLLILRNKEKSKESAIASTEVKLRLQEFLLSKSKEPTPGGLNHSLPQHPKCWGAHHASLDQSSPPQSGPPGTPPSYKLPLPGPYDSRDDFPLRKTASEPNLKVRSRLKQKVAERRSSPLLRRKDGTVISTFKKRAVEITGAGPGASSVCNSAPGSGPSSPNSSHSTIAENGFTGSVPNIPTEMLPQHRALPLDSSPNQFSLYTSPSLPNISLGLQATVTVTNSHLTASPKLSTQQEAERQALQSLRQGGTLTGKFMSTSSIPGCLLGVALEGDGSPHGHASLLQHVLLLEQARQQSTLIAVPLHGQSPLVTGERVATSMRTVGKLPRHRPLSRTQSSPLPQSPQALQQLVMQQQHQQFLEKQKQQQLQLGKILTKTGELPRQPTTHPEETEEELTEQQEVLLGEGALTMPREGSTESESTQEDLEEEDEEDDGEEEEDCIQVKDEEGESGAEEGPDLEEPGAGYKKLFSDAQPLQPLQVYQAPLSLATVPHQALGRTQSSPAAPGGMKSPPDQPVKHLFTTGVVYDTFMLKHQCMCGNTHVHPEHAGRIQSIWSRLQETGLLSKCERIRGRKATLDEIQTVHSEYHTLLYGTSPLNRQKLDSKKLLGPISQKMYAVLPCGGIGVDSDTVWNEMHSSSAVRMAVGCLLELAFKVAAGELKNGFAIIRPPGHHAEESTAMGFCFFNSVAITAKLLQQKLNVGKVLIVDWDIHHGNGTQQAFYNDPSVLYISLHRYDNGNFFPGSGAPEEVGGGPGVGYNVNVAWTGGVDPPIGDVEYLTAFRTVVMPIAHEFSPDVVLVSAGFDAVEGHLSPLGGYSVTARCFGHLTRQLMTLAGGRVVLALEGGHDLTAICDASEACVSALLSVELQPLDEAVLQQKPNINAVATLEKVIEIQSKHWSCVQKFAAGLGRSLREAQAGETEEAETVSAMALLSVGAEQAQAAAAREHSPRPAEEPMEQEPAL

Structures are written as SMILES.

Chain of Histone deacetylase 2 (Q92769 whole entry): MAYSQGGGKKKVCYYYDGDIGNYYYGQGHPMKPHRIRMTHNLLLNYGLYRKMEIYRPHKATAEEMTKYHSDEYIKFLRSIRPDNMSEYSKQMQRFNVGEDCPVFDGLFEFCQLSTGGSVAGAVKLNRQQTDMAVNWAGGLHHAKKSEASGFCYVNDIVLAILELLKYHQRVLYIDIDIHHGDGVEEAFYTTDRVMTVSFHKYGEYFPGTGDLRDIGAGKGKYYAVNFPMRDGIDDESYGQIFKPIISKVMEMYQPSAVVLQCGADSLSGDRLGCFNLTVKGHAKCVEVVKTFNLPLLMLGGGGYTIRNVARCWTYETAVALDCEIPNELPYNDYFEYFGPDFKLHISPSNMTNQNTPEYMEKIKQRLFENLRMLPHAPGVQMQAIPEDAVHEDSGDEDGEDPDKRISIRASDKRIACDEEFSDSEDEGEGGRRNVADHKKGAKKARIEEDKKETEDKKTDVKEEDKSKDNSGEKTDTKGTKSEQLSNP

As for `CC(C)[C@@H]1NC(=O)[C@]2(C)CSC(=N2)c2csc(n2)CNC(=O)C[C@@H](/C=C/CCSCCS)OC1=O`, the half-inhibitory concentration (IC50) at Histone deacetylase 2 worked out at 90 nM; with MDA-MB-231 it was 480 nM; in assay [2] it was 3.6 nM; in assay [4] it was 43 nM. For the same compound, the inhibition entry in the assay listed under Homo sapiens [1] is “Dose-dependent effect”; in the assay filed under Homo sapiens [3], “Dose-dependent effect”; in assay [5] it was 22%.
In the case of `CC(C)[C@@H]1NC(=O)[C@]2(C)CSC(=N2)c2csc(n2)CNC(=O)C[C@@H](/C=C/CCC(=O)NO)OC1=O`, the half-inhibitory concentration (IC50) on Histone deacetylase 2 came to 69 nM; with MDA-MB-231, 497 nM; in assay [2], 21 nM; in assay [4], 29 nM. The inhibition entry is “Dose-dependent effect” in the assay listed under Homo sapiens [1], “Dose-dependent effect” in the assay listed under Homo sapiens [3] and 21% in assay [5].
